# HNF4A DNA FP – change in binding of human HNF4 alpha to DNA. P41235. HNF4a-FITC DNA binding, fluorescence polarization, 1 h. activity change, % at 10 µM. actives 0.3% (n = 360,000); in the data active = activity change above about 30%, passing the limit was not always enough
# Rpn11 block – Rpn11 (human) deubiquitinase inhibition. AID 588493. human 26S proteasome, Ub4-pepOG fluorescence polarization; 20S core pre-blocked with epoxomicin. actives 0.59% (n = 360,000). calls only at 20 µM;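 active = inhibition at 20 µM, scaled to each plate's controls, above about 33%, limit read from the data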
# PKA-R1A act – PKA-R1A complex activation; PKA-R1A dissociation, Cy5-IP20 fluorescence polarization; scaled: DMSO 0%, 113 µM cGMP 100%; activation, % at 11.4 µM; actives 0.083% (n = 340,000);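 active = percent activation above the mean of all tested compounds plus 3 SD, cut at about 19% in these data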;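 also: higher means more PKAc released from R1A so a rise in polarization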
# TPT1 inh – C. albicans TPT1 enzyme inhibition; recombinant caTPT1, FP RNA substrate dephosphorylation; inhibition, % at 5 µM; actives 0.81% (n = 300,000);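 active = inhibition above the mean of all tested compounds plus 3 SD, set per screening campaign, cut at about 24% in these data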
# CSN deneddyl inh – blocks human CSN-mediated cullin deneddylation; Purified CSN, SCF-Nedd8-OG deneddylation, fluorescence polarization; Q92905; AID 651999; actives 0.38% (n = 360,000); inhibition, % at 12.5 µM;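 active = pattern-corrected inhibition above about 35%, with an unprinted fluorescence ratio check between 0.5 and 1.5, limit read from the data, passing the limit was not always enough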
#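 Test system: Human Csn5 produced in HEK293T cells | Compound: 12.5 µM single point | Times: 90 min, room temperature | Signal: Fluorescence polarization readout | Read-out basis: % inhibition of substrate cleavage by Csn5 | Controls: no-enzyme wells high, enzyme-with-substrate wells low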
# PKA-R2B activ – activates the human PKA-R2B holoenzyme complex. PKA-R2B holoenzyme dissociation, Cy5-IP20 fluorescence polarization; R2B truncated from residue 108, S112A mutant; 0% DMSO only, 100% 113 µM cGMP. actives 0.079% (n = 340,000). activation, % at 11.4 µM. AID 504700;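 active = activation above a cutoff set at the mean over all compounds plus 3 SD, cut at about 18% in these data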;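 also: higher means more holoenzyme dissociation and a rise in polarization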
# Rpn11 confirm – Rpn11 inhibition confirmation, single concentration | purified human 26S proteasome, Ub4-pepOG fluorescence polarization; proteasome pretreated with epoxomicin | inhibition, % at 20 µM | actives 29% (n = 1,900) | shares compounds with Rpn11 block
# MMP-2 counter – counter-screen for RPN11 inhibitors: inhibition of human MMP-2 | shares compounds with Rpn11 block | recombinant MMP-2, FRET peptide cleavage fluorescence | inhibition, % at 20 µM | actives 4% (n = 1,900);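 also: human MMP-2 activated beforehand with APMA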
# Thrombin inh – counter-screen for RPN11 inhibitors: inhibition of bovine thrombin; inhibition, % at 20 µM; bovine thrombin cleavage of Ub4-pepOG, fluorescence polarization; actives 13% (n = 1,900); shares compounds with Rpn11 block;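 active = mean inhibition at least 40% at 20 µM, or signal 3 deviations below plate average, so some actives read negative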
# Target sequence (P00735 whole entry, looked up): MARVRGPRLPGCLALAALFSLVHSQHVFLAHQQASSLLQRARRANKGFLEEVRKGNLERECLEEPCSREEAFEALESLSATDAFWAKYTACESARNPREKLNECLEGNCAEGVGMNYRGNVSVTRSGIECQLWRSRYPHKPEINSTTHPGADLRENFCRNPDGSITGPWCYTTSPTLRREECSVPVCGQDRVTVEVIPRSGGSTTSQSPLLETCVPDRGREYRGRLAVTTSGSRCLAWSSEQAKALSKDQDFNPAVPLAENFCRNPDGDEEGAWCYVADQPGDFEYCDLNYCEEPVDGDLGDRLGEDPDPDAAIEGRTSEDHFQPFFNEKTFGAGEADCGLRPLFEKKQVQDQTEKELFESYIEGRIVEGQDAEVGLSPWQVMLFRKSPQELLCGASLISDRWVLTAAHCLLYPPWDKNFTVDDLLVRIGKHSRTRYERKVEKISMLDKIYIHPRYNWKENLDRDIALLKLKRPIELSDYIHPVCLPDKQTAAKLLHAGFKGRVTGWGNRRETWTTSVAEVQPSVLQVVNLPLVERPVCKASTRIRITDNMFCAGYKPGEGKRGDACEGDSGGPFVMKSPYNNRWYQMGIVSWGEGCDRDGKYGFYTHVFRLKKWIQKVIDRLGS
# Numbers stand for hits; i = inactive; nt = not tested or not shown; + = active, no number. Shown are actives, neighbours in structure and some others; about 1.6% of the full set was active somewhere. Rule as the data show it, unless noted: active = inhibition above about 40%; inactive = the rest.
SMILES,HNF4A DNA FP,Rpn11 block,PKA-R1A act,TPT1 inh,CSN deneddyl inh,PKA-R2B activ,Rpn11 confirm,MMP-2 counter,Thrombin inh
COc1ccc(C2CC(c3cccs3)=NN2C(=O)CSC2=NCCS2)cc1 (stereo unspecified),i,+,i,i,i,i,i,i,i
CC1(C)Oc2ccc(C(=O)NC3CCCC3)cc2N(CC(=O)N2CCOCC2)C1=O,i,+,i,i,i,i,i,i,i
COc1cccc(/C=N/NC(=O)CSc2cccc3cccnc23)c1,i,+,i,i,i,i,i,i,i
CCCOc1ccccc1/C=C1\SC(N2CCCCC2)=NC1=O,i,i,i,i,i,i,nt,nt,nt
CCN(CC)c1nc2c3c(nc4c(c3c1C#N)CC(=O)N4c1ccc(Cl)cc1)NC(C)=N2,i,+,i,i,i,i,i,i,i
COc1cccc(C2c3c(C)nn(-c4ccc([N+](=O)[O-])cc4)c3N=C3C(=O)Nc4ccccc4N32)c1 (stereo unspecified),57,+,i,i,i,i,i,i,i
CCOC(=O)C1=C(C)NC(=S)NC1C (stereo unspecified),i,i,i,i,i,i,nt,nt,nt
CN(Cc1ccccc1)C(=O)c1ccc(NC(=O)Cc2cccc(NC(=O)C3CCCN(C(=O)C4CCC4)C3)c2)cc1 (stereo unspecified),i,i,i,nt,i,i,nt,nt,nt
CSc1nc2nccc(-c3ccc(-c4ccccc4)cc3)n2n1,i,+,i,i,i,i,i,i,i
N#CC1=C(N)Oc2cc(N)ccc2C1c1cc(Br)cs1 (stereo unspecified),i,+,i,nt,i,i,i,i,i
CCCCN=C1NN=C(c2cc3ccccc3o2)CS1,i,+,i,i,i,i,i,i,i
COc1cccc(/C=N/NC(=O)c2[nH]c(C)c(C(=O)N/N=C/c3cccc(OC)c3)c2C)c1,i,+,i,i,i,i,45,i,i
COc1ccc(-n2c(N)c(C(=O)Nc3c(C)n(C)n(-c4ccccc4)c3=O)c3nc4ccccc4nc32)cc1,i,+,i,i,i,i,i,i,i
Cc1ccc(N(CC(=O)N/N=C/c2cccs2)S(C)(=O)=O)cc1,i,+,i,i,i,i,i,i,i
CC(=O)N1CCN(c2ccc(NC(=O)c3cccc(OCc4ccccc4)c3)cc2)CC1,i,+,i,i,i,i,i,i,i
COc1ccc(C(C(=O)NC(C)(C)C)n2c(=O)c(-c3ccco3)nc3ccccc32)cc1 (stereo unspecified),i,nt,nt,nt,i,nt,nt,nt,nt
O=C(NCCSCc1ccccc1)c1ccc(C2SCC(=O)N2Cc2ccccc2)cc1 (stereo unspecified),i,+,i,i,i,i,43,i,i
O=C(N/N=C/c1cc(Br)c(O)c(Br)c1O)c1ccc2c(c1)OCCO2,i,i,i,i,i,i,nt,nt,nt
CN(C)C(=O)CCSc1nnc(-c2ccco2)o1,i,+,i,i,i,i,i,i,i
COc1ccc(C2SCC(=O)N2c2c(C)n(C)n(-c3ccccc3)c2=O)cc1OC (stereo unspecified),i,+,i,i,i,i,i,i,i
c1ccc(CN2CCN(C3=Nc4cccc5cccc3c45)CC2)cc1,i,i,i,nt,i,i,nt,nt,nt
CCOC(=O)C1CCCCN1C(=O)/C(=C/c1ccc(OC)cc1)c1ccc(OC)c(OC)c1 (stereo unspecified),i,i,i,nt,i,i,nt,nt,nt
Cc1ccnc2c1ccc1c(C)ccnc12,i,+,i,nt,i,i,i,i,i
CCNC(=O)c1cc2c(=O)n3cccc(C)c3nc2n(Cc2ccc(C)cc2)c1=N,i,i,i,i,i,i,nt,nt,nt
N#CC1=C(N)Oc2cc(N)ccc2C1c1ccsc1 (stereo unspecified),i,i,i,i,i,i,nt,nt,nt
SMILES,HNF4A DNA FP,Rpn11 block,PKA-R1A act,TPT1 inh,CSN deneddyl inh,PKA-R2B activ,Rpn11 confirm,MMP-2 counter,Thrombin inh
CCN(CC)c1cc(C(F)(F)F)nc(-c2ccccn2)n1,i,+,i,i,i,i,i,i,i
Cc1ccc(NC(=O)C(C)Sc2nc(-c3ccccc3)cc(=O)[nH]2)cc1 (stereo unspecified),i,i,i,i,i,i,nt,nt,nt
CCOC(=O)c1c(C)[nH]c(O)c1C=Nc1ccc(Cl)cc1,i,+,i,i,i,i,i,i,i
O=C(CSc1ccccc1C(=O)O)NCc1ccc(Cl)cc1,i,i,i,i,i,i,nt,nt,nt
CCN(CC)c1ccc(-c2nn3c(-c4ccccc4OC)nnc3s2)cc1,i,i,i,i,i,i,nt,nt,nt
CCCc1nnc(NC(=O)Nc2ccc(OC)cc2)s1,i,i,i,i,i,i,nt,nt,nt
NC1CCCCC1N=Cc1c(O)n(CCc2ccc(F)cc2)c(=O)[nH]c1=O (stereo unspecified),i,i,i,nt,i,i,nt,nt,nt
COc1ccc(Cn2nnnc2C(c2cc(OC)ccc2OC)N2CCC(C(N)=O)CC2)cc1 (stereo unspecified),i,+,i,i,i,i,i,i,i
Cc1nonc1NC(=O)Nc1cccnc1,i,+,i,i,i,i,i,i,i
Cn1c(C(=O)NCCN2CCCCCC2)cc2c(=O)n(C)c3ccccc3c21,i,+,i,i,i,i,i,i,i
COC(=O)Cn1c(=NC(=O)c2nc3ccccc3s2)sc2cc(S(N)(=O)=O)ccc21,i,+,i,i,i,i,i,i,i
CC(C)(C)OC(=O)CC(S(=O)(=O)c1ccccc1)S(=O)(=O)c1ccccc1,i,i,i,nt,i,i,nt,nt,nt
CN(C)c1ccc(/C=N/NC(=O)c2nnn(-c3nonc3N)c2COc2ccc(F)cc2)cc1,i,+,i,i,i,i,i,i,i
CN(C)S(=O)(=O)c1cccc(C(=O)N2CCN(Cc3ccccc3)CC2)c1,i,+,i,i,i,i,i,i,i
c1ccc(-n2nnnc2Sc2ncnc3sc4c(c23)CCCC4)cc1,i,+,i,i,i,i,i,i,i
COC(=O)c1ccc(NC(=O)c2cn(-c3ccccc3)nc2-c2ccncc2)cc1,i,+,i,i,i,i,i,i,i
